Reference: ChEMBL document CHEMBL4052828, “Discovery of 4-((7H-Pyrrolo[2,3-d]pyrimidin-4-yl)amino)-N-(4-((4-methylpiperazin-1-yl)methyl)phenyl)-1H-pyrazole-3-carboxamide (FN-1501), an FLT3- and CDK-Kinase Inhibitor with Potentially High Efficiency against Acute Myelocytic Leukemia” (J Med Chem, 2018)
Activity calls are given as the source filed them. The rule behind the calls is not given here.

Tests used:
MV4-11 [1] = experiment: Growth inhibition of human MV4-11 cells after 72 hrs by CellTiter-Glo assay; format: functional, cell-based; conditions: MV4-11, 72 h
How it was run: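 MV4-11 cells grown in IMDM with 10% FBS, 2% L-glutamine and 1% pen/strep at 37 °C, 5% CO2. Seeded at 10000 cells/well and exposed to compound at various concentrations for 72 h. Viability read by CellTiter-Glo luminescence.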

[2] = target: Receptor-type tyrosine-protein kinase FLT3 (Homo sapiens) (UniProt P36888); conditions: 1 uM
MV4-11 [3] = experiment: Cell cycle arrest in human MV4-11 cells assessed as accumulation at G0/G1 phase at 0.2 uM after 24 hrs by propidium iodide/BrdU staining-based flow cytometric method; format: functional
How it was run: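 Cells treated with compound for 24 h, then fixed. Double-stained with propidium iodide and BrdU for flow cytometric analysis of cell cycle distribution.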

[4] = target: Receptor-type tyrosine-protein kinase FLT3 (Homo sapiens) (UniProt P36888); conditions: 1 uM; remark: listed apart in the source
[5] = target: Receptor-type tyrosine-protein kinase FLT3 (Homo sapiens) (UniProt P36888); conditions: 1 uM; remark: listed apart in the source
MV4-11 [6] = experiment: Induction of apoptosis in human MV4-11 cells assessed as early apoptotic cells at 2 uM after 24 hrs by annexin V-FITC/propidium iodide staining-based flow cytometric method (reference value: 3.54%); format: functional
MV4-11 [7] = experiment: Induction of apoptosis in human MV4-11 cells assessed as late apoptotic cells at 2 uM after 24 hrs by annexin V-FITC/propidium iodide staining-based flow cytometric method (reference value: 2.54%); format: functional
[8] = target: Receptor-type tyrosine-protein kinase FLT3 (Homo sapiens) (UniProt P36888); conditions: 1 uM; remark: listed apart in the source
[9] = target: Cyclin-dependent kinase 4/cyclin D1 (Homo sapiens, UniProt P11802); experiment: Inhibition of human CDK4/Cyclin D1 using RB protein as substrate preincubated for 20 mins followed by [gamma-33P]-ATP addition measure after 120 mins by filter binding method; format: protein-complex assay
How it was run: (§1)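 Compound preincubated with kinase 20 min at room temperature. Reaction started with 10 μM [γ-33P]ATP and run 120 min at 25°C. Filter-binding read-out, curve-fitted IC50; mean ± SD of three independent experiments.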

CDK6/cyclin D1 = CDK6/cyclin D1 (Homo sapiens, UniProt Q00534); experiment: Inhibition of human CDK6/Cyclin D1 using RB protein as substrate preincubated for 20 mins followed by [gamma-33P]-ATP addition measure after 120 mins by filter binding method; format: protein-complex assay; how it was run: as §1
RS4-11 = experiment: Growth inhibition of human RS4:11 cells after 72 hrs by CellTiter-Glo assay; format: functional; conditions: RS4-11, 72 h
[10] = target: ALK tyrosine kinase receptor (Homo sapiens, UniProt Q9UM73); experiment: Inhibition of human ALK using poly[Glu:Tyr] (4:1) as substrate preincubated for 20 mins followed by [gamma-33P]-ATP addition measure after 120 mins by filter binding method
How it was run: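 Compound in DMSO was added to the kinase mixture for 20 min at room temperature. The reaction was started with 10 μM [γ-33P]ATP and run 120 min at 25 °C.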

MGC-803 = experiment: Growth inhibition of human MGC803 cells after 72 hrs by CellTiter-Glo assay; format: functional; conditions: MGC-803, 72 h
CDK2/Cyclin A1 = CDK2/Cyclin A1 (Homo sapiens, UniProt P24941); experiment: Inhibition of human CDK2/Cyclin A1 using histone H1 as substrate preincubated for 20 mins followed by [gamma-33P]-ATP addition measure after 120 mins by filter binding method; format: protein-complex assay
How it was run: (§2)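 Compound preincubated with kinase 20 min at room temperature. Filter-binding read-out, curve-fitted IC50; mean ± SD of three independent experiments.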

HCT-116 = experiment: Growth inhibition of human HCT116 cells after 72 hrs by CellTiter-Glo assay; format: functional; conditions: HCT-116, 72 h
[11] = target: T1, Receptor-type tyrosine-protein kinase FLT3 (Homo sapiens, UniProt P36888); experiment: Inhibition of human FLT3 using EAIYAAPFAKKK as substrate preincubated for 20 mins followed by [gamma-33P]-ATP addition measure after 120 mins by filter binding method; how it was run: as §2
T1 sequence (P36888 whole entry): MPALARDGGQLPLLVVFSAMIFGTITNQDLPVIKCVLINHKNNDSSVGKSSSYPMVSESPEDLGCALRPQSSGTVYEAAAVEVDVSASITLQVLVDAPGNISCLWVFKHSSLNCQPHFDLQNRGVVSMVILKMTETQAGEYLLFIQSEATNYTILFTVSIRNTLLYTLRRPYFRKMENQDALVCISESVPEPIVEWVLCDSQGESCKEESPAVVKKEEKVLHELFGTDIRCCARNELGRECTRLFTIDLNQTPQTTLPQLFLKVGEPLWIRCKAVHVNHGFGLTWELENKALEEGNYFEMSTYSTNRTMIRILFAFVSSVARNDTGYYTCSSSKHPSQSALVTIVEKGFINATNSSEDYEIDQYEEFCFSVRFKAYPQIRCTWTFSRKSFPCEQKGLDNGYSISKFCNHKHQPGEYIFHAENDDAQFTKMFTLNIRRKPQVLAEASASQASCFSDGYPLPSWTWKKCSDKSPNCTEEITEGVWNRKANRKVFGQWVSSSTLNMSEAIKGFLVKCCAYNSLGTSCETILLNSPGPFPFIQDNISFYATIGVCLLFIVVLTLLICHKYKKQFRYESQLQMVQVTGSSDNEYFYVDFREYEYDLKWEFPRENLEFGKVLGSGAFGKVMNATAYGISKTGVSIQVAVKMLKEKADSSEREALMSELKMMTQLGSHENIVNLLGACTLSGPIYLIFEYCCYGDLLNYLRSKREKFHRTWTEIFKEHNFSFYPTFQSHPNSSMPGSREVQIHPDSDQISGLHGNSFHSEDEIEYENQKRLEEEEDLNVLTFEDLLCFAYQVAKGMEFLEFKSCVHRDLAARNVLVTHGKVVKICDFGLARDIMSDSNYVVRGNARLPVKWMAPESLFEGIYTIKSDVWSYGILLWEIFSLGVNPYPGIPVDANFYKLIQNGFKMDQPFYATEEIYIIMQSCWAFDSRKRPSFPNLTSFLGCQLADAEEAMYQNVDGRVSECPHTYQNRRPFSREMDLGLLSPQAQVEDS

NCI-H82 = experiment: Growth inhibition of human NCI-H82 cells after 72 hrs by CellTiter-Glo assay; format: functional; conditions: NCI-H82, 72 h
MCF7 = experiment: Growth inhibition of human MCF7 cells after 72 hrs by CellTiter-Glo assay; format: functional; conditions: MCF7, 72 h
MV4-11 [12] = experiment: Antitumor activity against human MV4-11 cells xenografted in nu/nu mouse assessed as tumor growth inhibition at 50 mg/kg, iv qd measured on day 21 relative to vehicle-treated control; format: functional; conditions: MV4-11, iv, 504 h, read-out: TGI
How it was run: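 Female nu/nu mice bearing MV4-11 xenografts; dosing began once tumors reached 200 mm3. Given iv once daily for 21 days, with a vehicle-only group. Body weight and tumor size tracked relative to initial values, set as 100%. Tumors weighed at the end of the 22-day treatment period.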

Chain of Cyclin-dependent kinase 4/cyclin D1 (P11802 whole entry): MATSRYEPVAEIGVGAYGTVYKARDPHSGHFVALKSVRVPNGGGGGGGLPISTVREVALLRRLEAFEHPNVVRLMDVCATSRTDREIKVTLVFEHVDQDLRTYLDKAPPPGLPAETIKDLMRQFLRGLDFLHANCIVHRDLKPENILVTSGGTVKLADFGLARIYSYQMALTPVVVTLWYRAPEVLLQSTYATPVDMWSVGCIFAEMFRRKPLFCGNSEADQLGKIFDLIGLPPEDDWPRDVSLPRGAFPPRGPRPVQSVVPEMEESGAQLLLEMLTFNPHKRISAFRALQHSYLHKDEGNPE
Chain of Cyclin-dependent kinase 4/cyclin D1 (P24385 whole entry, further chain): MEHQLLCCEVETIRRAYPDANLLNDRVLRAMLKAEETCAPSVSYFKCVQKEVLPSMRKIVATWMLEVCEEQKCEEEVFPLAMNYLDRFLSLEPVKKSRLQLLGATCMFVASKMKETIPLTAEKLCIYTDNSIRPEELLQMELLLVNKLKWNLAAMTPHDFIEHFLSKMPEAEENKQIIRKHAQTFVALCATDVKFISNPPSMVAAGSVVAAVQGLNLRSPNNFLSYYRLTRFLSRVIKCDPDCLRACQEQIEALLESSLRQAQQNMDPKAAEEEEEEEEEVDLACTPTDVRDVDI
Chain of CDK6/cyclin D1 (P24385 whole entry): as the sequence (P24385 whole entry, further chain) above
Chain of CDK6/cyclin D1 (Q00534 whole entry): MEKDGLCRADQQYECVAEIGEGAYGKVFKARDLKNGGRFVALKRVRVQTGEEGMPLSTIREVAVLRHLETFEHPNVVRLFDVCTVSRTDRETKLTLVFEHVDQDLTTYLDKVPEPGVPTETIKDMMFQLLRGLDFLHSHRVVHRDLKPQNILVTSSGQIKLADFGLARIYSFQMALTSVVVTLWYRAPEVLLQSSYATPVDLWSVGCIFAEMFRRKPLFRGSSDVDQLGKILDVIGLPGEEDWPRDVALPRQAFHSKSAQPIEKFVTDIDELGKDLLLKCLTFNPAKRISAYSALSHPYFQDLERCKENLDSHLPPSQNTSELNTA
Chain of ALK tyrosine kinase receptor (Q9UM73 whole entry): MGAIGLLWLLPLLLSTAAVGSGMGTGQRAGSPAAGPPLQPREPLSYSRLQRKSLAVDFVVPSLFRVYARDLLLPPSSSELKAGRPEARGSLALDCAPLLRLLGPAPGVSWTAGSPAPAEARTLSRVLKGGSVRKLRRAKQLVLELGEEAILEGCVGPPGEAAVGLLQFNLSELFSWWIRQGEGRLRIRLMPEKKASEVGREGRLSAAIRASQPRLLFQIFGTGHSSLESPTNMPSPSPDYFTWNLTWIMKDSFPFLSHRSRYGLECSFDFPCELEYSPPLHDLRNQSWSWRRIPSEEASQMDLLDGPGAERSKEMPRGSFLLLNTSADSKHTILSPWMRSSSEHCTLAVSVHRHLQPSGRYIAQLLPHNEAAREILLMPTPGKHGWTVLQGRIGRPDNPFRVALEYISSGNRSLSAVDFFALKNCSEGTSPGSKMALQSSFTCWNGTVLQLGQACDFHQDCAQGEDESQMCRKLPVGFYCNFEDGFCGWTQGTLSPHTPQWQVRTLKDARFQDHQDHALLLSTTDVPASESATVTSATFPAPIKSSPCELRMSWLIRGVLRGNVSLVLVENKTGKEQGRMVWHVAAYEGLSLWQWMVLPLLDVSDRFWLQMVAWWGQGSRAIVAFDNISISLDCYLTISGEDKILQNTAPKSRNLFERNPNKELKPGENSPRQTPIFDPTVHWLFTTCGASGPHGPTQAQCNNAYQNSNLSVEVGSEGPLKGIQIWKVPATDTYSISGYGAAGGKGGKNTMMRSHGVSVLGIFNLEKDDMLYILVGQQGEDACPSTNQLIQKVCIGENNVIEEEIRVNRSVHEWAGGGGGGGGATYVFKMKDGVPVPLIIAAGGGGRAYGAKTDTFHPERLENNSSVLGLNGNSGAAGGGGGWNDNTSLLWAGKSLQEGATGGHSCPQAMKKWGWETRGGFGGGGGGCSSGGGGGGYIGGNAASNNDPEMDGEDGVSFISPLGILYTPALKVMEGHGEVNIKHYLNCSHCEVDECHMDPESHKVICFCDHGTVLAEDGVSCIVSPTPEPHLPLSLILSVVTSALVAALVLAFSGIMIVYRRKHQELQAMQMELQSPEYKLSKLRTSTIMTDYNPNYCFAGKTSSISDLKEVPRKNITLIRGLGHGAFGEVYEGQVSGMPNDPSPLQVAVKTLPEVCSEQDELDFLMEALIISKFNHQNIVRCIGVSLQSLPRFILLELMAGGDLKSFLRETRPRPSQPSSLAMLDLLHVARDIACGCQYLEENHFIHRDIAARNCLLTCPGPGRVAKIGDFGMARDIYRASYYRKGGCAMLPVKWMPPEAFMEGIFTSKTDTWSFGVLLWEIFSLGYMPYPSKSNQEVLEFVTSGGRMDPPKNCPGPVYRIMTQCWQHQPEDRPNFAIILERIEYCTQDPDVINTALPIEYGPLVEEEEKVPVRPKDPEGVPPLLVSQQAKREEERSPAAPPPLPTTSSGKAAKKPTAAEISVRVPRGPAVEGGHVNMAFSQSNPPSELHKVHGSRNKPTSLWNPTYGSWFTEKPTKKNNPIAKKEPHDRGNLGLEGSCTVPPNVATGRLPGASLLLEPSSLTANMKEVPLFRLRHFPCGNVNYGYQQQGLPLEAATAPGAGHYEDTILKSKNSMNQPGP

Row | Compound | IC50 (MV4-11 [1]) [µM] | inhibition [2] | Activity (MV4-11 [3]) | inhibition [4] | inhibition [5] | Activity (MV4-11 [6]) [%] | Activity (MV4-11 [7]) [%] | inhibition [8] | IC50 [9] [µM] | IC50 (CDK6/cyclin D1) [µM] | GI50 (RS4-11) [µM] | IC50 [10] [µM] | GI50 (MGC-803) [µM] | IC50 (CDK2/Cyclin A1) [µM] | GI50 (HCT-116) [µM] | IC50 [11] [µM] | GI50 (NCI-H82) [µM] | GI50 (MCF7) [µM] | inhibition in vivo at 50 mg/kg (MV4-11 [12]) [%]
1 | CNC(=O)c1cc(Oc2ccc(NC(=O)Nc3ccc(Cl)c(C(F)(F)F)c3)cc2)ccn1 [SORAFENIB] | 0.004 | Active | Active | Active | Active | 51.35 | 23.97 | Active | – | – | – | – | – | – | – | – | – | – | –
2 | CN1CCN(Cc2ccc(NC(=O)c3n[nH]cc3Nc3ncnc4sccc34)cc2)CC1 | 0.019 | – | – | – | – | – | – | – | 0.00333 to 0.00557 | 0.00424 to 0.0045 | 0.13 | 0.0941 | 0.16 | 0.00585 to 0.00947 | 0.37 | 0.000438 to 0.0006 | 0.17 | 0.62 | –
3 | Nc1ccn([C@@H]2O[C@H](CO)[C@@H](O)[C@@H]2O)c(=O)n1 [CYTARABINE] | – | – | – | – | – | – | – | – | – | – | – | – | – | – | – | – | – | – | 61.9
